Test results reported in ChEMBL document CHEMBL2203109, “3-Phenyl substituted 6,7-dimethoxyisoquinoline derivatives as FtsZ-targeting antibacterial agents” (Bioorg Med Chem, 2012).
pKd: −log10 of the molar value. ≈ marks a conversion by molar mass, not a printed value. Calls of active or inactive are those of the source. No cut-off for these calls is given here.

Columns and labels:
[1] = target: T1, Cell division protein FtsZ (Staphylococcus aureus) (UniProt P0A031); assay: Induction of Staphylococcus aureus GTPase activity assessed as inorganic phosphate release upon GTP hydrolysis at less than 40 ug/ml preincubated for 10 mins before substrate addition measured after 2 hrs by malachite green based colorimetric analysis
T1 sequence (whole entry): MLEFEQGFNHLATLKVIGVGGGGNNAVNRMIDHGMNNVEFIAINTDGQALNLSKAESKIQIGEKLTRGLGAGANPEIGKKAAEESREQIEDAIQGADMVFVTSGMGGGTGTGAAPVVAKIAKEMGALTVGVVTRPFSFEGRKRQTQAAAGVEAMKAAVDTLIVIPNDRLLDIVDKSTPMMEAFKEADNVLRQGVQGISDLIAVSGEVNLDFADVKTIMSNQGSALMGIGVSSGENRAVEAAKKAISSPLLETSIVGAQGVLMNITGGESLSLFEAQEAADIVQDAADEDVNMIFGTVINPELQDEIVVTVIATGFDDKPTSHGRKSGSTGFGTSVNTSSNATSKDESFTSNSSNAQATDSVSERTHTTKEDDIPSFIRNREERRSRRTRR
In short: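 S. aureus FtsZ expressed in E. coli, 10 μM, with DMSO or compound (0.1–200 μg/mL) in 50 mM Tris HCl pH 7.4, 50 mM KCl, 2 mM Mg acetate, 5 mM CaCl2; duplicate reactions. After 10 min room-temperature pre-equilibration, 250 μM GTP added, 2 h at 37 °C. Pi by malachite green, A620, phosphate standard curve; expressed as percent of vehicle.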

[2] = target: T1, Cell division protein FtsZ (Staphylococcus aureus); assay: Induction of Staphylococcus aureus FtsZ polymerization at 40 ug/ml measured for 60 mins by microtiter plate-based light scattering assay
In short: (§1)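 Turbidity assay. 10 μM SaFtsZ plus compound (0–40 μg/mL) in 50 mM Tris HCl pH 7.4, 50 mM KCl, 2 mM magnesium acetate, 5 mM CaCl2, pre-equilibrated 10 min at room temperature. Started by adding 1 mM GTP or FtsZ; A340 followed for 60 min at 25 °C. For polymer stability, 1 mM GDP added mid-run.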

[3] = system: Staphylococcus aureus; assay: Antibacterial activity against log-phase methicillin-resistant Staphylococcus aureus ATCC 33591 assessed as growth inhibition after 24 hrs by broth microdilution method; format: functional; conditions: ATCC 33591, 24 h
In short: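 CLSI broth microdilution; 10^5 CFU/mL log-phase bacteria in cation-adjusted Mueller-Hinton broth with 2% NaCl, two-fold serial dilutions from 64 to 0.031 μg/mL; aerobic incubation 24 h at 37 °C; growth read as OD600; MIC = lowest concentration giving ≥90% growth inhibition.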

[4] = system: Enterococcus faecalis; assay: Antibacterial activity against log-phase vancomycin-sensitive Enterococcus faecalis ATCC 19433 assessed as growth inhibition after 24 hrs by broth microdilution method; format: functional; conditions: ATCC 19433, 24 h
In short: (§2)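 CLSI broth microdilution. Log-phase bacteria at 10^5 CFU/mL with two-fold serial dilutions (64 to 0.031 μg/mL). S. aureus tested in cation-adjusted Mueller-Hinton broth; E. faecalis in brain–heart infusion broth. Aerobic incubation 24 h at 37 °C. OD600 read; MIC is the lowest concentration giving ≥90% growth inhibition.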

[5] = system: HEK293; assay: Cytotoxicity against human HEK293 cells at 10 uM after 4 days by MTT assay; format: cell-based; conditions: hek293, 96 h
In short: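 MTT assay. HEK293 or MDCK cells kept at 37 °C, 5% CO2 in DMEM, seeded at 1500 cells per well. Continuous 4-day exposure to varying drug concentrations in triplicate wells, with a drug-free control. MTT read at end of day 4; IC50 determined.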

[6] = target: T1, Cell division protein FtsZ (Staphylococcus aureus); assay: Residual Staphylococcus aureus GTPase activity assessed as inorganic phosphate release upon GTP hydrolysis at 40 ug/ml preincubated for 10 mins before substrate addition measured after 2 hrs by malachite green based colorimetric analysis
[7] = system: Staphylococcus aureus; assay: Antibacterial activity against log-phase methicillin-sensitive Staphylococcus aureus 8325-4 assessed as growth inhibition after 24 hrs by broth microdilution method; format: functional; conditions: 8325-4, 24 h; in short: as §2
[8] = target: T1, Cell division protein FtsZ (Staphylococcus aureus); assay: Induction of Staphylococcus aureus FtsZ polymerization measured for 60 mins by microtiter plate-based light scattering assay; in short: as §1
[9] = system: Enterococcus faecalis; assay: Antibacterial activity against log-phase vancomycin-resistant Enterococcus faecalis ATCC 51575 assessed as growth inhibition after 24 hrs by broth microdilution method; format: functional; conditions: ATCC 51575, 24 h
In short: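 CLSI broth microdilution in brain–heart infusion broth; log-phase bacteria at 10^5 CFU/mL, two-fold serial dilutions 64 to 0.031 μg/mL; 24 h aerobic incubation at 37 °C; OD600 read-out; MIC taken as lowest concentration inhibiting growth ≥90%.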

[10] = target: Tubulin beta chain (Sus scrofa) (UniProt P02554); assay: Induction of pig MAP-rich beta-tubulin polymerization at 25 ug/ml measured for 60 mins by microtiter plate based light scattering assay
In short: (§3)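 Porcine tubulin (70% β-tubulin, 30% MAPs) at 2 mg/mL with 1 mM GTP and compound in 80 mM PIPES NaOH pH 7.0, 2 mM MgCl2, 1 mM EGTA. A340 followed continuously at 37 °C for 60 min.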

[11] = target: T2, Cell division protein FtsZ (Staphylococcus aureus, UniProt P0A031); assay: Binding affinity to Staphylococcus aureus FtsZ expressed in Escherichia coli cells assessed as dissociation constant by fluorescence spectroscopy
T2 sequence (P0A031 whole entry): T1 sequence (whole entry)
In short: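 Recombinant SaFtsZ from E. coli titrated stepwise into compound (7 or 10 μM) in 50 mM Tris HCl pH 7.4, 50 mM KCl, 2 mM magnesium acetate. After 3 min equilibration per addition, emission scanned 510–370 nm and buffer-only titration background subtracted. Kd obtained by fitting intensity changes to a 1:1 binding model.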

[12] = target: Tubulin beta chain (Sus scrofa) (UniProt P02554); assay: Induction of pig MAP-rich beta-tubulin polymerization at 40 ug/ml measured for 60 mins by microtiter plate based light scattering assay; in short: as §3
[13] = target: T1, Cell division protein FtsZ (Staphylococcus aureus); assay: Induction of Staphylococcus aureus FtsZ polymerization at 40 ug/ml measured for 60 mins by microtiter plate-based light scattering assay in presence of GTP
[14] = target: Tubulin beta chain (Sus scrofa) (UniProt P02554); conditions: 10 ug/ml

Tubulin beta chain (Sus scrofa), sequence (P02554 whole entry): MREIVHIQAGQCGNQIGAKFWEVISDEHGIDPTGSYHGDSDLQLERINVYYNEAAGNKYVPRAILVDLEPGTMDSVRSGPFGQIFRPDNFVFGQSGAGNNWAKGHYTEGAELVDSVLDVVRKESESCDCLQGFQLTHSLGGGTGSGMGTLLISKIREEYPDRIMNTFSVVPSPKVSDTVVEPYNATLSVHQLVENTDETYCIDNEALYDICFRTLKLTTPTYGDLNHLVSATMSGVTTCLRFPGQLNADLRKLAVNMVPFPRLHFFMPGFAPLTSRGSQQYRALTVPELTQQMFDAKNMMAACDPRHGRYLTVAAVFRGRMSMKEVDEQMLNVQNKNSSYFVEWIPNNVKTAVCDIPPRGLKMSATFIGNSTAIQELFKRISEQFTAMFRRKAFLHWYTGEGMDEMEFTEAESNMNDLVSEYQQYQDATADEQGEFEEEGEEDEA

| Activity [10] | inhibition [14] | SMILES | Activity [1] | Activity [2] | MIC90 [3] | MIC90 [4] | Activity [5] | residual activity [6] | MIC90 [7] | Activity [8] | MIC90 [9] | pKd [11] | Activity [12] | Activity [13] |
| --- | --- | --- | --- | --- | --- | --- | --- | --- | --- | --- | --- | --- | --- | --- |
|  |  | COc1cc2cc(-c3cccc(-c4ccccc4)c3)nc(CCN=C(N)N)c2cc1OC | Active | Active | 2 µg/mL (≈ 4.69 µM) | 8 µg/mL (≈ 18.8 µM) | Non-toxic | 56% | 2 µg/mL (≈ 4.69 µM) | Dose-dependent effect | 8 µg/mL (≈ 18.8 µM) |  |  |  |
| Active |  | CC(=O)O[C@H]1C(=O)[C@@]2(C)[C@H]([C@H](OC(=O)c3ccccc3)[C@]3(O)C[C@H](OC(=O)[C@H](O)[C@@H](NC(=O)c4ccccc4)c4ccccc4)C(C)=C1C3(C)C)[C@]1(OC(C)=O)CO[C@@H]1C[C@@H]2O |  |  |  |  |  |  |  |  |  |  |  |  |
|  |  | COc1cc2cc(-c3cccc(-c4ccc(-c5ccccc5)cc4)c3)[n+](C)c(C)c2cc1OC.[I-] |  | Active | 2 µg/mL | 4 µg/mL |  | 30.2% | 1 µg/mL | Dose-dependent effect | 8 µg/mL | 5.70 |  |  |
|  |  | COc1cc2cc(-c3cccc(C(C)(C)C)c3)nc(CN=C(N)N)c2cc1OC |  | Active | 8 µg/mL (≈ 20.4 µM) | 16 µg/mL (≈ 40.8 µM) | Non-toxic | 60.4% | 4 µg/mL (≈ 10.2 µM) | Dose-dependent effect | 16 µg/mL (≈ 40.8 µM) |  | inactive |  |
|  |  | COc1cc2cc(-c3cccc(C(C)(C)C)c3)nc(C/N=C(/C)N)c2cc1OC | Active | Active | 8 µg/mL (≈ 20.4 µM) | 16 µg/mL (≈ 40.9 µM) |  | 64.8% | 8 µg/mL (≈ 20.4 µM) | Dose-dependent effect | 16 µg/mL (≈ 40.9 µM) |  |  |  |
|  |  | COc1cc2cc(-c3cccc(-c4ccc(C(C)(C)C)cc4)c3)[n+](C)c(C)c2cc1OC.[I-] |  | Active | 8 µg/mL | 8 µg/mL |  | 14.9% | 1 µg/mL | Dose-dependent effect | 8 µg/mL | 5.27 | inactive | Active |
|  | Active | COC(=O)Nc1nc2cc(C(=O)c3cccs3)ccc2[nH]1 |  |  |  |  |  |  |  |  |  |  |  |  |
